Active and inactive are the calls of the source. No cut-off for these calls is given here.
Tests used:
[1] = biological target: T1, Inosine-5'-monophosphate dehydrogenase 1 (Homo sapiens, UniProt P20839); assay: Inhibitory activity against human Inosine-5'-monophosphate dehydrogenase 1 (IMPDH type I)
Summary of the method: (§1)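 Human IMPDH isoforms type I and type II assayed separately. Substrate, cofactor and inhibitor were premixed, and the reaction was started by adding enzyme. Values are reported as Ki.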
Target sequence in this assay (P20839 whole entry, canonical isoform): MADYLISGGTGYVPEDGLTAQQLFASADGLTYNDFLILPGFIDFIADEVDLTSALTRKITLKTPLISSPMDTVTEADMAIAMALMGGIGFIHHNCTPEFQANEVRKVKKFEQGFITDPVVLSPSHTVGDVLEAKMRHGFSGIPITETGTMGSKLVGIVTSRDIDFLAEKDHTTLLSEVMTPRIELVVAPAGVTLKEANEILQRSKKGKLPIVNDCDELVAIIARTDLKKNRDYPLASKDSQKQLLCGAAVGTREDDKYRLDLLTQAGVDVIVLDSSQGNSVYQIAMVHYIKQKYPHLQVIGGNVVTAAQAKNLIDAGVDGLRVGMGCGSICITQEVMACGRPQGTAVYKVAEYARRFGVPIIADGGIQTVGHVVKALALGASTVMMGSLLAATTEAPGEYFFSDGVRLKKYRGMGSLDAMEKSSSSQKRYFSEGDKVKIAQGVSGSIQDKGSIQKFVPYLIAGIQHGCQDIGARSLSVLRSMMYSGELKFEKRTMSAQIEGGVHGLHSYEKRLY

[2] = biological target: T2, Inosine-5'-monophosphate dehydrogenase 2 (Homo sapiens, UniProt P12268); assay: Inhibitory activity against human Inosine-5'-monophosphate dehydrogenase 2 (IMPDH type II)
K562 [3] = assay: Compound effect on differentiation of K562 cells, % of benzidine positive cells at 1.0 uM; assay type: functional, Homo sapiens
K562 [4] = assay: Compound effect on differentiation of K562 cells, % of benzidine positive cells at 14 uM; assay type: functional, Homo sapiens
[5] = biological target: T1, Inosine-5'-monophosphate dehydrogenase 1; assay: Inhibitory activity against human Inosine-5'-monophosphate dehydrogenase 1 (IMPDH type I); NA is not active; summary of the method: as §1
Target sequence in this assay (P20839 2-514 limits assumed): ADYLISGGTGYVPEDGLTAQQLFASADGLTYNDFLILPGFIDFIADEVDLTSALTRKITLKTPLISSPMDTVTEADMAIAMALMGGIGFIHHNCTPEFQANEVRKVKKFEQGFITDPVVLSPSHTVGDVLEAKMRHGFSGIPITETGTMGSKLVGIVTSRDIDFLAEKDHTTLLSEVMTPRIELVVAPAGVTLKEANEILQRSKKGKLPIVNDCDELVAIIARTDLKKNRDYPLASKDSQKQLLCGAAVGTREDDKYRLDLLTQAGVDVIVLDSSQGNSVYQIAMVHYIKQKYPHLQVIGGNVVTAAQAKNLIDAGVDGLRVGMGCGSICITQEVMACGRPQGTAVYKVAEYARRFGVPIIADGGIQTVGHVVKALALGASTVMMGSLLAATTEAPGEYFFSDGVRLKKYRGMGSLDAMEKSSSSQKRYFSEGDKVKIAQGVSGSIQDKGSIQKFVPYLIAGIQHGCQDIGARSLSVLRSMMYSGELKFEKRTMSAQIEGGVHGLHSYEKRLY

[6] = biological target: T2, Inosine-5'-monophosphate dehydrogenase 2; assay: Inhibitory activity against human Inosine-5'-monophosphate dehydrogenase 2 (IMPDH type II); NA is not active; summary of the method: as §1
K562 [7] = assay: Compound effect on differentiation of K562 cells, % of benzidine positive cells at 15 uM; assay type: functional, Homo sapiens
K562 [8] = assay: Compound effect on differentiation of K562 cells, % of benzidine positive cells at 20 uM; assay type: functional, Homo sapiens
K562 [9] = assay: Concentration of the Antiproliferative compound required for the 50% inhibition of Growth against K562 cells; assay type: functional, cell-based; conditions: Homo sapiens
K562 [10] = assay: Compound effect on differentiation of K562 cells, % of benzidine positive cells at 100 uM; assay type: functional, Homo sapiens
K562 [11] = assay: Compound effect on differentiation of K562 cells, % of benzidine positive cells at 14.3 uM; assay type: functional, Homo sapiens
K562 [12] = assay: Compound effect on differentiation of K562 cells, % of benzidine positive cells at 10 uM; assay type: functional, Homo sapiens
K562 [13] = assay: Compound effect on differentiation of K562 cells, % of benzidine positive cells at 1.5 uM; assay type: functional, Homo sapiens
K562 [14] = assay: Compound effect on differentiation of K562 cells, % of benzidine positive cells at 1.6 uM; assay type: functional, Homo sapiens
K562 [15] = assay: Antiproliferative activity against K562 cells; assay type: functional, cell-based, Homo sapiens
[16] = biological target: T1, Inosine-5'-monophosphate dehydrogenase 1; assay: Inhibitory activity against human Inosine-5'-monophosphate dehydrogenase 1 (IMPDH type I);NA is not active; summary of the method: as §1
Target sequence in this assay (P20839 2-514 limits assumed): as above

[17] = biological target: T2, Inosine-5'-monophosphate dehydrogenase 2; assay: Inhibitory activity against human Inosine-5'-monophosphate dehydrogenase 2 (IMPDH type II);NA is not active; summary of the method: as §1

SMILES | Ki [1] [µM] | Ki [2] [µM] | Effect (K562 [3]) [%] | IC50 (K562 [9]) [µM] | further results
NC(=O)c1csc([C@@H]2O[C@H](COP(=O)(O)C(F)(F)P(=O)(O)OC[C@@H]3O[C@H](n4cnc5c(N)ncnc54)[C@@H](O)[C@H]3O)[C@@H](O)[C@H]2O)n1 | 0.3 | 0.3 | 3.4 | – | Effect (K562 [4]): 48%
NC(=O)c1csc([C@@H]2O[C@H](CO)[C@@H](O)[C@H]2O)n1 [TIAZOFURIN] | – | – | 5.3 | – | NA [5]: inactive; NA [6]: inactive; Effect (K562 [7]): 80%
COc1c(C)c2c(c(O)c1CCOP(=O)(O)CP(=O)(O)O)C(=O)OC2 | 0.89 | 0.4 | 3.3 | 43.2 | Effect (K562 [8]): 67%
NC(=O)c1csc([C@H]2O[C@@H](COP(=O)(O)OP(=O)(O)OC[C@H]3O[C@@H](n4cnc5c(N)ncnc54)[C@H](O)[C@@H]3O)[C@H](O)[C@@H]2O)n1 | – | – | 2.5 | – | Effect (K562 [4]): 35%
COc1c(C)c2c(c(O)c1CCOP(=O)(O)CP(=O)(O)OCCc1c(O)c3c(c(C)c1OC)COC3=O)C(=O)OC2 | 2.3 | 0.47 | 0.4 | 2090 | Effect (K562 [10]): 4.4%
NC(=O)c1csc([C@@H]2O[C@H](COP(=O)(O)CP(=O)(O)OC[C@@H]3O[C@H](n4cnc5c(N)ncnc54)[C@@H](O)[C@H]3O)[C@@H](O)[C@H]2O)n1 | 0.11 | 0.11 | 2.4 | – | Effect (K562 [11]): 35%
COc1c(C)c2c(c(O)c1C/C=C(/C)CCCOP(=O)(O)CP(=O)(O)OC[C@@H]1OC(n3cnc4c(N)ncnc43)[C@@H](O)[C@H]1O)C(=O)OC2 (stereo partly specified) | 0.33 | 0.29 | 9 | 1.5 | Effect (K562 [12]): 90%
COc1c(C)c2c(c(O)c1C/C=C(\C)COP(=O)(O)CP(=O)(O)OC[C@@H]1O[C@H](n3cnc4c(N)ncnc43)[C@@H](O)[C@H]1O)C(=O)OC2 | 0.52 | 0.38 | 63.3 | 0.1 | Effect (K562 [13]): 95%
COc1c(C)c2c(c(O)c1CCOP(=O)(O)CP(=O)(O)OC[C@H]1O[C@@H](n3cnc4c(N)ncnc43)[C@H](O)[C@@H]1O)C(=O)OC2 | – | – | 40.9 | – | Effect (K562 [14]): 65.4%
COc1c(C)c2c(c(O)c1C/C=C(\C)CCC(=O)O)C(=O)OC2 [MYCOPHENOLIC ACID] | 0.04 | – | – | – | IC50 (K562 [15]): 0.3 µM
NC(=O)c1cccc(C2OC(COP(=O)(O)CP(=O)(O)OC[C@@H]3OC(n4cnc5c(N)ncnc54)[C@@H](O)[C@H]3O)[C@@H](O)[C@H]2O)c1 (stereo partly specified) | 0.66 | 0.95 | 0.6 | 60 | Effect (K562 [7]): 9.5%
NC(=O)c1cccc([C@@H]2O[C@H](CO)[C@@H](O)[C@H]2O)c1 | – | – | – | 1.5 | NA [16]: inactive; NA [17]: inactive

— ChEMBL document CHEMBL1135710, “Novel mycophenolic adenine bis(phosphonate) analogues as potential differentiation agents against human leukemia” (J Med Chem, 2002)
